Laboratory results published in ChEMBL document CHEMBL5724801, “EUbOPEN Chemogenomics Library - Multiplex” (2024).
Values joined by “and” are separate entries in the source; they are usually repeats but may differ in a detail not shown here. Equal entries are not always repeated.

What was measured:
Assay type in all cases: toxicity, cell-based
[1] = system: HEK-293T; test: Multiplex assay against HEK293T; conditions: human
Summary of the method: (§1)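 Compound was added to live cells that had been stained at seeding with Hoechst33342, BioTracker Green Microtubule Cytoskeleton Dye, MitoTracker Red and Annexin V Alexa Fluor 680, and imaging followed on a CQ1 microscope at 37°C and 5% CO2. CellPathfinder machine-learning gating divided cells into Hoechst high-intensity objects or normal cells, normal cells into healthy, pyknosed or fragmented nuclei, and pyknosed cells into mitotic or apoptotic. Tubulin, mitochondrial-mass and membrane-permeability phenotypes are per cents of healthy-nucleus cells.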

[2] = system: Fibroblast; test: Multiplex assay against human fibroblast; summary of the method: as §1
[3] = system: U2OS; test: Multiplex assay against U2OS; conditions: human; summary of the method: as §1
[4] = 12 h, 1 µM, compound concentration 1 uM
[5] = 12 h, 10 µM, compound concentration 10 uM
[6] = 24 h, 1 µM, compound concentration 1 uM
[7] = 24 h, 10 µM, compound concentration 10 uM
[8] = 48 h, 1 µM, compound concentration 1 uM
[9] = 48 h, 10 µM, compound concentration 10 uM

SMILES: Cc1sc2c(c1C)C(c1ccc(Cl)cc1)=N[C@H](CC(=O)OC(C)(C)C)c1nnc(C)n1-2
- Population Apoptotic (%) [1, 4]: 40% and 44%
- Population Fragmented Nuclei (%) [1, 4]: 8% and 6%
- Population Healthy Nuclei (%) [1, 4]: 80% and 76%
- Population Hoechst High Intensity Objects (%) [1, 4]: 8% and 9%
- Population Membrane Permeable-Phenotype (%) [1, 4]: 0%
- Population Mitochondria Different-Phenotype (%) [1, 4]: 49% and 65%
- Population Mitotic Cells (%) [1, 4]: 60% and 55%
- Population Normal (%) [1, 4]: 91% and 90%
- Population Pyknosed Nuclei (%) [1, 4]: 10% and 17%
- Population Tubulin-Different-Phenotype (%) [1, 4]: 32% and 26%
- Total Cell Count [1, 4]: 478 and 333
- Population Apoptotic (%) [1, 5]: 41% and 66%
- Population Fragmented Nuclei (%) [1, 5]: 7% and 5%
- Population Healthy Nuclei (%) [1, 5]: 76% and 72%
- Population Hoechst High Intensity Objects (%) [1, 5]: 7% and 10%
- Population Membrane Permeable-Phenotype (%) [1, 5]: 0%
- Population Mitochondria Different-Phenotype (%) [1, 5]: 74% and 90%
- Population Mitotic Cells (%) [1, 5]: 58% and 33%
- Population Normal (%) [1, 5]: 92% and 89%
- Population Pyknosed Nuclei (%) [1, 5]: 15% and 21%
- Population Tubulin-Different-Phenotype (%) [1, 5]: 67% and 70%
- Total Cell Count [1, 5]: 395 and 303
- Population Apoptotic (%) [1, 6]: 32%
- Population Fragmented Nuclei (%) [1, 6]: 10%
- Population Healthy Nuclei (%) [1, 6]: 76% and 82%
- Population Hoechst High Intensity Objects (%) [1, 6]: 5% and 6%
- Population Membrane Permeable-Phenotype (%) [1, 6]: 0%
- Population Mitochondria Different-Phenotype (%) [1, 6]: 29% and 43%
- Population Mitotic Cells (%) [1, 6]: 68% and 67%
- Population Normal (%) [1, 6]: 94% and 93%
- Population Pyknosed Nuclei (%) [1, 6]: 13% and 6%
- Population Tubulin-Different-Phenotype (%) [1, 6]: 19% and 11%
- Total Cell Count [1, 6]: 609 and 479
- Population Apoptotic (%) [1, 7]: 41% and 49%
- Population Fragmented Nuclei (%) [1, 7]: 8% and 3%
- Population Healthy Nuclei (%) [1, 7]: 68% and 76%
- Population Hoechst High Intensity Objects (%) [1, 7]: 4% and 6%
- Population Membrane Permeable-Phenotype (%) [1, 7]: 0% and 1%
- Population Mitochondria Different-Phenotype (%) [1, 7]: 64% and 76%
- Population Mitotic Cells (%) [1, 7]: 58% and 50%
- Population Normal (%) [1, 7]: 95% and 93%
- Population Pyknosed Nuclei (%) [1, 7]: 23% and 19%
- Population Tubulin-Different-Phenotype (%) [1, 7]: 46% and 47%
- Total Cell Count [1, 7]: 468 and 378
- Population Apoptotic (%) [1, 8]: 18% and 30%
- Population Fragmented Nuclei (%) [1, 8]: 11% and 14%
- Population Healthy Nuclei (%) [1, 8]: 80% and 79%
- Population Hoechst High Intensity Objects (%) [1, 8]: 3% and 4%
- Population Membrane Permeable-Phenotype (%) [1, 8]: 1% and 0%
- Population Mitochondria Different-Phenotype (%) [1, 8]: 16% and 21%
- Population Mitotic Cells (%) [1, 8]: 81% and 69%
- Population Normal (%) [1, 8]: 96% and 95%
- Population Pyknosed Nuclei (%) [1, 8]: 7% and 5%
- Population Tubulin-Different-Phenotype (%) [1, 8]: 10% and 12%
- Total Cell Count [1, 8]: 1012 and 685
- Population Apoptotic (%) [1, 9]: 31% and 55%
- Population Fragmented Nuclei (%) [1, 9]: 9% and 8%
- Population Healthy Nuclei (%) [1, 9]: 73% and 76%
- Population Hoechst High Intensity Objects (%) [1, 9]: 3% and 5%
- Population Membrane Permeable-Phenotype (%) [1, 9]: 0%
- Population Mitochondria Different-Phenotype (%) [1, 9]: 47% and 66%
- Population Mitotic Cells (%) [1, 9]: 68% and 44%
- Population Normal (%) [1, 9]: 96% and 94%
- Population Pyknosed Nuclei (%) [1, 9]: 16% and 15%
- Population Tubulin-Different-Phenotype (%) [1, 9]: 19% and 28%
- Total Cell Count [1, 9]: 641 and 525
- Population Apoptotic (%) [2, 4]: 43% and 33%
- Population Fragmented Nuclei (%) [2, 4]: 15% and 26%
- Population Healthy Nuclei (%) [2, 4]: 62% and 51%
- Population Hoechst High Intensity Objects (%) [2, 4]: 2% and 5%
- Population Membrane Permeable-Phenotype (%) [2, 4]: 0% and 15%
- Population Mitochondria Different-Phenotype (%) [2, 4]: 5% and 10%
- Population Mitotic Cells (%) [2, 4]: 56% and 66%
- Population Normal (%) [2, 4]: 97% and 94%
- Population Pyknosed Nuclei (%) [2, 4]: 22%
- Population Tubulin-Different-Phenotype (%) [2, 4]: 30% and 46%
- Total Cell Count [2, 4]: 180 and 159
- Population Apoptotic (%) [2, 5]: 43% and 51%
- Population Fragmented Nuclei (%) [2, 5]: 19% and 30%
- Population Healthy Nuclei (%) [2, 5]: 55% and 39%
- Population Hoechst High Intensity Objects (%) [2, 5]: 7% and 5%
- Population Membrane Permeable-Phenotype (%) [2, 5]: 0% and 4%
- Population Mitochondria Different-Phenotype (%) [2, 5]: 15% and 20%
- Population Mitotic Cells (%) [2, 5]: 56% and 48%
- Population Normal (%) [2, 5]: 92% and 94%
- Population Pyknosed Nuclei (%) [2, 5]: 25% and 29%
- Population Tubulin-Different-Phenotype (%) [2, 5]: 90% and 95%
- Total Cell Count [2, 5]: 128 and 169
- Population Apoptotic (%) [2, 6]: 82% and 46%
- Population Fragmented Nuclei (%) [2, 6]: 17% and 29%
- Population Healthy Nuclei (%) [2, 6]: 60% and 50%
- Population Hoechst High Intensity Objects (%) [2, 6]: 2% and 6%
- Population Membrane Permeable-Phenotype (%) [2, 6]: 0% and 11%
- Population Mitochondria Different-Phenotype (%) [2, 6]: 2% and 5%
- Population Normal (%) [2, 6]: 97% and 93%
- Population Pyknosed Nuclei (%) [2, 6]: 21% and 20%
- Population Tubulin-Different-Phenotype (%) [2, 6]: 29% and 51%
- Total Cell Count [2, 6]: 186 and 149
- Population Apoptotic (%) [2, 7]: 75% and 51%
- Population Fragmented Nuclei (%) [2, 7]: 16% and 26%
- Population Healthy Nuclei (%) [2, 7]: 69% and 45%
- Population Hoechst High Intensity Objects (%) [2, 7]: 8% and 4%
- Population Membrane Permeable-Phenotype (%) [2, 7]: 2% and 4%
- Population Mitochondria Different-Phenotype (%) [2, 7]: 19% and 26%
- Population Mitotic Cells (%) [2, 7]: 25% and 48%
- Population Normal (%) [2, 7]: 91% and 95%
- Population Pyknosed Nuclei (%) [2, 7]: 14% and 27%
- Population Tubulin-Different-Phenotype (%) [2, 7]: 76% and 87%
- Total Cell Count [2, 7]: 123 and 165
- Population Apoptotic (%) [2, 8]: 63% and 53%
- Population Fragmented Nuclei (%) [2, 8]: 19% and 29%
- Population Healthy Nuclei (%) [2, 8]: 66% and 49%
- Population Hoechst High Intensity Objects (%) [2, 8]: 5%
- Population Membrane Permeable-Phenotype (%) [2, 8]: 0% and 12%
- Population Mitochondria Different-Phenotype (%) [2, 8]: 2% and 10%
- Population Mitotic Cells (%) [2, 8]: 36% and 46%
- Population Normal (%) [2, 8]: 94% and 95%
- Population Pyknosed Nuclei (%) [2, 8]: 13% and 21%
- Population Tubulin-Different-Phenotype (%) [2, 8]: 28% and 69%
- Total Cell Count [2, 8]: 170 and 140
- Population Apoptotic (%) [2, 9]: 50% and 63%
- Population Fragmented Nuclei (%) [2, 9]: 21% and 35%
- Population Healthy Nuclei (%) [2, 9]: 66% and 51%
- Population Hoechst High Intensity Objects (%) [2, 9]: 1%
- Population Membrane Permeable-Phenotype (%) [2, 9]: 1% and 4%
- Population Mitochondria Different-Phenotype (%) [2, 9]: 13% and 9%
- Population Mitotic Cells (%) [2, 9]: 50% and 36%
- Population Normal (%) [2, 9]: 98%
- Population Pyknosed Nuclei (%) [2, 9]: 12% and 13%
- Population Tubulin-Different-Phenotype (%) [2, 9]: 70% and 88%
- Total Cell Count [2, 9]: 134 and 170
- Population Apoptotic (%) [3, 4]: 81% and 71%
- Population Fragmented Nuclei (%) [3, 4]: 28% and 16%
- Population Healthy Nuclei (%) [3, 4]: 63% and 77%
- Population Hoechst High Intensity Objects (%) [3, 4]: 2% and 4%
- Population Membrane Permeable-Phenotype (%) [3, 4]: 7%
- Population Mitochondria Different-Phenotype (%) [3, 4]: 4% and 2%
- Population Mitotic Cells (%) [3, 4]: 18% and 28%
- Population Normal (%) [3, 4]: 97% and 95%
- Population Pyknosed Nuclei (%) [3, 4]: 8% and 6%
- Population Tubulin-Different-Phenotype (%) [3, 4]: 4%
- Total Cell Count [3, 4]: 256 and 120
- Population Apoptotic (%) [3, 5]: 51% and 90%
- Population Fragmented Nuclei (%) [3, 5]: 32% and 22%
- Population Healthy Nuclei (%) [3, 5]: 56% and 68%
- Population Hoechst High Intensity Objects (%) [3, 5]: 2% and 0%
- Population Mitochondria Different-Phenotype (%) [3, 5]: 35% and 24%
- Population Normal (%) [3, 5]: 97% and 100%
- Population Pyknosed Nuclei (%) [3, 5]: 11% and 8%
- Total Cell Count [3, 5]: 240 and 118
- Population Apoptotic (%) [3, 6]: 77% and 75%
- Population Fragmented Nuclei (%) [3, 6]: 22% and 20%
- Population Healthy Nuclei (%) [3, 6]: 69% and 70%
- Population Hoechst High Intensity Objects (%) [3, 6]: 0% and 3%
- Population Membrane Permeable-Phenotype (%) [3, 6]: 5%
- Population Mitochondria Different-Phenotype (%) [3, 6]: 1% and 2%
- Population Mitotic Cells (%) [3, 6]: 22% and 25%
- Population Normal (%) [3, 6]: 99% and 96%
- Population Pyknosed Nuclei (%) [3, 6]: 7% and 8%
- Population Tubulin-Different-Phenotype (%) [3, 6]: 1% and 2%
- Total Cell Count [3, 6]: 280 and 149
- Population Apoptotic (%) [3, 7]: 83% and 76%
- Population Fragmented Nuclei (%) [3, 7]: 29% and 24%
- Population Healthy Nuclei (%) [3, 7]: 57% and 65%
- Population Hoechst High Intensity Objects (%) [3, 7]: 2% and 0%
- Population Membrane Permeable-Phenotype (%) [3, 7]: 17% and 7%
- Population Mitochondria Different-Phenotype (%) [3, 7]: 17% and 25%
- Population Mitotic Cells (%) [3, 7]: 16% and 23%
- Population Normal (%) [3, 7]: 97% and 99%
- Population Pyknosed Nuclei (%) [3, 7]: 13% and 10%
- Population Tubulin-Different-Phenotype (%) [3, 7]: 8% and 3%
- Total Cell Count [3, 7]: 280 and 130
- Population Apoptotic (%) [3, 8]: 77% and 96%
- Population Fragmented Nuclei (%) [3, 8]: 20% and 21%
- Population Healthy Nuclei (%) [3, 8]: 72% and 64%
- Population Hoechst High Intensity Objects (%) [3, 8]: 1% and 3%
- Population Membrane Permeable-Phenotype (%) [3, 8]: 5% and 7%
- Population Mitochondria Different-Phenotype (%) [3, 8]: 2% and 7%
- Population Normal (%) [3, 8]: 98% and 96%
- Population Pyknosed Nuclei (%) [3, 8]: 6% and 14%
- Population Tubulin-Different-Phenotype (%) [3, 8]: 2% and 5%
- Total Cell Count [3, 8]: 415 and 228
- Population Apoptotic (%) [3, 9]: 86% and 89%
- Population Fragmented Nuclei (%) [3, 9]: 23% and 20%
- Population Healthy Nuclei (%) [3, 9]: 57% and 68%
- Population Hoechst High Intensity Objects (%) [3, 9]: 2% and 1%
- Population Membrane Permeable-Phenotype (%) [3, 9]: 11%
- Population Mitochondria Different-Phenotype (%) [3, 9]: 7% and 8%
- Population Mitotic Cells (%) [3, 9]: 13% and 10%
- Population Normal (%) [3, 9]: 97% and 98%
- Population Pyknosed Nuclei (%) [3, 9]: 18% and 11%
- Population Tubulin-Different-Phenotype (%) [3, 9]: 5% and 3%
- Total Cell Count [3, 9]: 342 and 174
